The source of these data is paper PMC11071470 (bioRxiv, 2024).

Test [1] has as its target A3Bctd (Homo sapiens, UniProt Q9UH17). Put plainly: Intact protein mass spectrometry. Type of test: binding. An outline of the steps:
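Covalent test compound incubated with A3Bctd for 1 h and 3 h at varying molar equivalents of compound over protein, then analysed by intact protein mass spectrometry. Degree of covalent adduction was quantified from the intensity of the adduct mass species.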

Test [2] addresses T1, UDG (Escherichia coli, UniProt P12295).
T1 sequence (P12295 1-229): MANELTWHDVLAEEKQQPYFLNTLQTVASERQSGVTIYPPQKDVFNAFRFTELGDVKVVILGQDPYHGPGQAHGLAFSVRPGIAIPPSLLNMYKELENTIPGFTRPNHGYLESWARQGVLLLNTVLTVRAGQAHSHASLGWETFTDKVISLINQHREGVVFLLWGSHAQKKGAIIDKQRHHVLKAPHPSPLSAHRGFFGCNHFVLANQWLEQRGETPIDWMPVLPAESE
The note with it: cited from earlier work.

Sequence of A3Bctd (Q9UH17 193-382): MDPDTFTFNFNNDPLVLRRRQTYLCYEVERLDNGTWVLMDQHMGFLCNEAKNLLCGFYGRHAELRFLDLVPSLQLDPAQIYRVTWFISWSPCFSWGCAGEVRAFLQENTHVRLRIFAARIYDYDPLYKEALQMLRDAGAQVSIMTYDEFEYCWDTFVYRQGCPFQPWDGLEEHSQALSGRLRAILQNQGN

For `CCC1(O)CCCN(C(=O)c2ccc(-c3ccc(F)c(NC(=O)CCl)c3)cc2)C1` (centres unmarked) [Compound 24], the “multiple adduction events (in words)” value in test [1] was “Multiple adduction events are detected”.

For `O=C(O)C1=CC(=C(c2ccc(O)c(C(=O)O)c2)c2ccc(O)c(C(=O)O)c2)C=CC1=O` [MN1, aurintricarboxylic acid], in test [2], the “inhibition of UDG (in words)” value is reported as “inhibits UDG”.
